Laboratory results as given in ChEMBL document CHEMBL2176900, “Design and synthesis of a novel series of bicyclic heterocycles as potent γ-secretase modulators” (J Med Chem, 2012).

How the values were obtained:
[1] = Drug metabolism in mouse liver microsomes at 1 uM after 15 mins by ion-trap mass spectrophotometry; assay type: ADME, Microsome; settings: read-out: Drug metabolism
Canis familiaris = assay: Antialzheimer activity in beagle dog assessed as amyloid beta 40 level in cerebrospinal fluid at 20 mg/kg, po at 8 hrs by ELISA relative to control
[2] = Fraction unbound in human plasma; assay type: ADME, cell-free
[3] = Inhibition of sodium channel site 2 at 10 uM
Rattus norvegicus [4] = assay: Antialzheimer activity in Sprague-Dawley rat assessed as amyloid beta 42 level in CSF at 10 mg/kg, po at 4 hrs by ELISA relative to control; assay type: functional
Procedure, shortened: (§1)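 Male Sprague-Dawley rats (180-220 g), fasted overnight, were given 10 mg/kg by gastric intubation as a 5 mg/mL suspension in 0.5% methocellulose. At 2, 4, 7 and 25 h, 50 μL CSF was taken from the cisterna magna under isoflurane, then brain was collected. Aβ37/38/40/42 were measured by MesoScale Discovery sandwich immunoassays. Results are mean % change versus T = 0 h, n = 5.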

[5] = Drug metabolism in rat liver microsomes at 1 uM after 15 mins by ion-trap mass spectrophotometry; assay type: ADME, Microsome; settings: read-out: Drug metabolism
[6] = Plasma concentration in beagle dog at 20 mg/kg, po at 24 hrs; assay type: ADME, organism-based, Canis lupus familiaris; parameters: dose 20 mg/kg, route oral
Mus musculus [7] = assay: Inhibition of gamma-secretase in CD1 mouse assessed as total amyloid beta level in brain at 30 mg/kg, po at 4 hrs by ELISA relative to control; assay type: functional; parameters: scale not given: the % may be the effect or the level left
Procedure, shortened: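 Fasted male CD1 SPF mice were dosed orally at 10 or 30 mg/kg in 20% Captisol. Right hemisphere was homogenized in 0.4% DEA/50 mM NaCl and the high-speed supernatant neutralized. Aβtotal ELISA used N-terminal JRF/rAβ/2 capture, biotinylated 4G8 and streptavidin-peroxidase, then a fluorogenic substrate (ex 320/em 420 nm). Standards spanned 10000–0.3 pg/mL. Values are % change vs T = 0 h, n = 4.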

[8] = Plasma concentration in beagle dog at 20 mg/kg, po at 8 hrs; assay type: ADME, organism-based, Canis lupus familiaris; parameters: dose 20 mg/kg, route oral
Cytochrome P450 3A4 = Cytochrome P450 3A4 (Homo sapiens, UniProt P08684); assay: Inhibition of CYP3A4 in human liver microsomes using testosterone as substrate; assay type: ADME, Microsome
Sequence of Cytochrome P450 3A4 (P08684 whole entry): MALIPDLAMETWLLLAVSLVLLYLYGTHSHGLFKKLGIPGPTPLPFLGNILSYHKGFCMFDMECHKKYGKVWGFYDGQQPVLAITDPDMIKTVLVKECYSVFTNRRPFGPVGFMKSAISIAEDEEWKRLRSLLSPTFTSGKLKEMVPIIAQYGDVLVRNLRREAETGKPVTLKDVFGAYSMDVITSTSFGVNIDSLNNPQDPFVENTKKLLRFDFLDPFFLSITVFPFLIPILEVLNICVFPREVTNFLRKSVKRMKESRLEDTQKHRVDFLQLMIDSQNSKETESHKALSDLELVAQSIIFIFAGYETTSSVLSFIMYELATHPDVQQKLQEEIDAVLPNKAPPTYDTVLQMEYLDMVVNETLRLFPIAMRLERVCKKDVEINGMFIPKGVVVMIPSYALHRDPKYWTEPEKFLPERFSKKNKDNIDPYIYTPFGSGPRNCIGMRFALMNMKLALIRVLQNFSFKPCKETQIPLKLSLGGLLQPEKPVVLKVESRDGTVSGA

Rattus norvegicus [9] = assay: Antialzheimer activity in Sprague-Dawley rat assessed as amyloid beta 38 level in brain at 10 mg/kg, po at 7 hrs by ELISA relative to control; assay type: functional; procedure, shortened: as §1
Rattus norvegicus [10] = assay: Antialzheimer activity in Sprague-Dawley rat assessed as amyloid beta 40 level in brain at 10 mg/kg, po at 4 hrs by ELISA relative to control; assay type: functional; procedure, shortened: as §1
[11] = Fraction unbound in dog plasma; assay type: ADME, cell-free, Canis lupus familiaris
Rattus norvegicus [12] = assay: Antialzheimer activity in Sprague-Dawley rat assessed as amyloid beta 38 level in CSF at 10 mg/kg, po at 4 hrs by ELISA relative to control; assay type: functional; procedure, shortened: as §1
Mus musculus [13] = assay: Antialzheimer activity in CD1 mouse assessed as amyloid beta 42 level in brain at 30 mg/kg, po at 8 hrs by ELISA relative to control; assay type: functional
Procedure, shortened: (§2)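 Male CD1 SPF mice, fasted overnight, got a single oral dose of 10 or 30 mg/kg. At each time point the right brain hemisphere was homogenized in 0.4% DEA/50 mM NaCl with protease inhibitors and spun at 221300g for 50 min. The supernatant was neutralized with Tris-HCl pH 6.8. Aβ38 or Aβ42 was read by sandwich ELISA with a fluorogenic peroxidase substrate (ex 320/em 420 nm). Results are mean % change versus T = 0 h, n = 4.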

Rattus norvegicus [14] = assay: Antialzheimer activity in Sprague-Dawley rat assessed as amyloid beta 42 level in brain at 10 mg/kg, po at 2 hrs by ELISA relative to control; assay type: functional; procedure, shortened: as §1
MDR1 = assay: Apparent permeability from apical to basal side of pig LLCPK1 cells expressing MDR1; assay type: ADME, cell-based, Sus scrofa; settings: LLC-PK1
[15] = target: Voltage-gated inwardly rectifying potassium channel KCNH2 (Homo sapiens, UniProt Q12809); assay: Displacement of [3H]dofetilide to human ERG expressed in HEK293 cells; assay type: cell-based
Sequence of Voltage-gated inwardly rectifying potassium channel KCNH2 (Q12809 whole entry): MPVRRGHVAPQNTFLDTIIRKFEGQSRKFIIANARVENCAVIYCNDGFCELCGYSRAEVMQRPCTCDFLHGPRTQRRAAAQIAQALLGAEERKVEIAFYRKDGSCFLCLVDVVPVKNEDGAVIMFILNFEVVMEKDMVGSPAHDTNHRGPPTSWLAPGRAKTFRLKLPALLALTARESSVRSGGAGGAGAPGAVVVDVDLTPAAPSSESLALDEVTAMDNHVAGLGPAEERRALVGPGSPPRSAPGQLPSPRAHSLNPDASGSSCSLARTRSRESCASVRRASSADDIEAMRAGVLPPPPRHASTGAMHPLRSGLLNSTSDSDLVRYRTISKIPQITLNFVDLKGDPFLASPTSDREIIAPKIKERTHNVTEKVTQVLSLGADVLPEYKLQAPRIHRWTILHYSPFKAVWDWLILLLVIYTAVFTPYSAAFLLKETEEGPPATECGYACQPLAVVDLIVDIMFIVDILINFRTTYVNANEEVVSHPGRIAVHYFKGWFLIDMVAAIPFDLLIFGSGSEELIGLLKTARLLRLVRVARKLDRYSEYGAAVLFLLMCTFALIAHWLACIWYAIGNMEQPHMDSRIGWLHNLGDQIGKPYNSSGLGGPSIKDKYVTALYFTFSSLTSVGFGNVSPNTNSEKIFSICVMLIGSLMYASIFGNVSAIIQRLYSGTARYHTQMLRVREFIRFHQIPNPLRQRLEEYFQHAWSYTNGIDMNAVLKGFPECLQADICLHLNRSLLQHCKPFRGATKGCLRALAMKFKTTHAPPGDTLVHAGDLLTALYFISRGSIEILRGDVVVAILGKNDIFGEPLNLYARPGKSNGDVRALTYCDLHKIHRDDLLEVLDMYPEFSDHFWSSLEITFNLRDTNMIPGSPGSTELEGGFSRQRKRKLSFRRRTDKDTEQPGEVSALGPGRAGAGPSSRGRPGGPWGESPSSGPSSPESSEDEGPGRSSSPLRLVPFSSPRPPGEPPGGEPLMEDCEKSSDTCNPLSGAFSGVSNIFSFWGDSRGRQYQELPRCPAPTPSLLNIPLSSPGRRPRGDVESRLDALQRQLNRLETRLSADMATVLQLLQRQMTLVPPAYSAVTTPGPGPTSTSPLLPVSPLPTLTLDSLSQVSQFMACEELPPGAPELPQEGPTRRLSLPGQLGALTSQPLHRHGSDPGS

[16] = Fraction unbound in rat plasma; assay type: ADME, cell-free
Gamma-secretase = assay: Modulation of gamma-secretase in human SK-N-BE(2) cells expressing wild type APP 695 assessed as reduction in amyloid beta 42 level after overnight incubation by sandwich immunoassay; assay type: cell-based
Procedure, shortened: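 SK-N-BE(2) cells carrying wild-type APP695, plated at 10⁴ cells/well in Ultraculture with glutamine, NEAA, penicillin/streptomycin plus test compound at a range of concentrations. Incubated overnight at 37 °C, 5% CO₂. Supernatant Aβ42 measured by AlphaLisa sandwich immunoassay (JRF/cAβ42/26 capture, biotinylated JRF/AβN/25). IC50 derived from % of maximal Aβ42 without compound. Mean of at least three determinations.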

[17] = Drug uptake in Sprague-Dawley rat brain at 10 mg/kg, po at 7 hrs by LC-MS/MS analysis; assay type: ADME, organism-based; parameters: dose 10 mg/kg, route oral; settings: read-out: Drug uptake
Procedure, shortened: (§3)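 Overnight-fasted male Sprague–Dawley rats (180–220 g) were dosed 10 mg/kg by gastric intubation of a 5 mg/mL suspension in 0.5% methocellulose. Rats were anesthetized with isoflurane, CSF was taken from the cisterna magna, then they were decapitated. Brain compound levels were measured as in the mouse assay. n = 5.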

Mus musculus [18] = assay: Antialzheimer activity in CD1 mouse assessed as amyloid beta 38 level in brain at 30 mg/kg, po at 8 hrs by ELISA relative to control; assay type: functional; procedure, shortened: as §2
[19] = Drug uptake in Sprague-Dawley rat brain at 10 mg/kg, po at 2 hrs by LC-MS/MS analysis; assay type: ADME, organism-based; parameters: dose 10 mg/kg, route oral; settings: read-out: Drug uptake; procedure, shortened: as §3
Rattus norvegicus [20] = assay: Antialzheimer activity in Sprague-Dawley rat assessed as amyloid beta 38 level in brain at 10 mg/kg, po at 4 hrs by ELISA relative to control; assay type: functional; procedure, shortened: as §1
Rattus norvegicus [21] = assay: Antialzheimer activity in Sprague-Dawley rat assessed as amyloid beta 40 level in brain at 10 mg/kg, po at 25 hrs by ELISA relative to control; assay type: functional; procedure, shortened: as §1
Rattus norvegicus [22] = assay: Antialzheimer activity in Sprague-Dawley rat assessed as amyloid beta 42 level in brain at 10 mg/kg, po at 25 hrs by ELISA relative to control; assay type: functional; procedure, shortened: as §1
Mus musculus [23] = assay: Antialzheimer activity in CD1 mouse assessed as amyloid beta 42 level in brain at 30 mg/kg, po at 48 hrs by ELISA relative to control; assay type: functional
Procedure, shortened: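 Male CD1 mice, fasted overnight, received a single 10 or 30 mg/kg oral dose. Brain was sampled at an added 48 h time point. The DEA-soluble brain fraction was neutralized and Aβ42 was measured by sandwich ELISA with fluorogenic read-out. Values are % versus vehicle.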

Mus musculus [24] = assay: Antialzheimer activity in CD1 mouse assessed as amyloid beta 42 level in brain at 10 mg/kg, po at 8 hrs by ELISA relative to control; assay type: functional; procedure, shortened: as §2
Rattus norvegicus [25] = assay: Antialzheimer activity in Sprague-Dawley rat assessed as amyloid beta 38 level in brain at 10 mg/kg, po at 2 hrs by ELISA relative to control; assay type: functional; procedure, shortened: as §1

## COc1nc(Nc2cccc3c2nc(-c2ccc(F)cc2)n3C)ccc1-n1cnc(C)c1
[1]
  metabolised at 0.25 h, 1 µM: 0%
Canis familiaris
  Activity: 64%
[2]
  fraction unbound: 0.0013
[3]
  inhibition: 60%
Rattus norvegicus [4]
  Activity: 66%
[5]
  metabolised at 0.25 h, 1 µM: 16%
[6]
  concentration at 24 h: 40 nM
Mus musculus [7]
  Activity: 98%
[8]
  concentration at 8 h: 1700 nM
Cytochrome P450 3A4
  IC50: 2900 nM
Rattus norvegicus [9]
  Activity: 127%
Rattus norvegicus [10]
  Activity: 64%
[11]
  fraction unbound: 0.0003
Rattus norvegicus [12]
  Activity: 179%
Mus musculus [13]
  Activity: 29%
Rattus norvegicus [14]
  Activity: 75%
MDR1
  Papp A→B: 8 ×10⁻⁶ cm/s
[15]
  IC50: 8500 nM
[16]
  fraction unbound: 0.0004
Gamma-secretase
  IC50: 16 nM
[17]
  concentration at 7 h: 2000 nM
Mus musculus [18]
  Activity: 156%
[19]
  concentration at 2 h: 2500 nM
Rattus norvegicus [20]
  Activity: 114%
Rattus norvegicus [21]
  Activity: 107%
Rattus norvegicus [22]
  Activity: 92%
Mus musculus [23]
  Activity: 101%
Mus musculus [24]
  Activity: 50%
Rattus norvegicus [25]
  Activity: 149%
